The nature of assay [1]: The binding affinity towards ErmAM methylase identified by NMR.
The target of assay [2] is T1, rRNA adenine N-6-methyltransferase (Streptococcus pneumoniae, UniProt P21236).
T1 sequence (P21236 whole entry): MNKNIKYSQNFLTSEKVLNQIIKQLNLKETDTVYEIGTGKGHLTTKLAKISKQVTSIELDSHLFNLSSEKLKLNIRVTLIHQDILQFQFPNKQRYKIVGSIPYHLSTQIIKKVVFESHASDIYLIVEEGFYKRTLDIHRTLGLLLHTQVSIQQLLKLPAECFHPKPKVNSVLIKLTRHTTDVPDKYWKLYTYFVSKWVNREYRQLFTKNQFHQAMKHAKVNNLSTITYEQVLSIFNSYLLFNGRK
In words: Inhibitory activity against ErmAM methylase. The essentials: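 Radiometric methyltransferase assay in 50 mM Tris pH 7.5, 100 mM KCl, 4 mM MgCl2, 1 mM DTT with 95 nM ErmAM. Enzyme was preincubated with compound for 15 min at room temperature, in duplicate. Reaction was then started with 250 nM S-adenosyl-L-[methyl-3H]methionine and 80 nM E. coli rRNA and run 2 h at room temperature. It was stopped with 10% TCA/100 mM KCl on ice. TCA-precipitated counts were read after filtration. IC50 was taken from percent inhibition versus control plotted against concentration.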

In assay [3] the target is rRNA adenine N-6-methyltransferase (Bacillus subtilis, UniProt P13956). In words: Inhibitory activity against ErmC methylase. The method in brief: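 ErmC′ (143 nM) preincubated with compound, in duplicate, 15 min at room temperature in 50 mM Tris pH 7.5, 40 mM KCl, 4 mM MgCl2, 10 mM DTT. Started with 250 nM S-adenosyl-L-[methyl-3H]methionine and 80 nM E. coli rRNA, 2 h room temperature. Stopped with 10% TCA/100 mM KCl, filtered, washed. Precipitated counts taken as percent inhibition versus no-inhibitor wells, and IC50 read from concentration curve.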

Assay [4] can be described thus: The binding affinity towards N-labeled Erythromycin-resistant ErmAM methylase evaluated by NMR. The essentials:
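Uniformly 15N-labeled ErmAM, 0.3 mM in H2O/D2O 9:1 with 20 mM BisTris, 10 mM DTT, pH 6.5. Ligand added in perdeuterated DMSO. Sensitivity-enhanced 15N HSQC run at 30 °C with and without ligand, screening at 1.0 mM. KD from chemical shift changes versus ligand concentration, fit to a single-site model by least-squares grid search.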

The structures appear in SMILES notation. pKd, pKi: −log10 of the molar value.

Sequence of rRNA adenine N-6-methyltransferase (Bacillus subtilis, UniProt P13956) (P13956 whole entry): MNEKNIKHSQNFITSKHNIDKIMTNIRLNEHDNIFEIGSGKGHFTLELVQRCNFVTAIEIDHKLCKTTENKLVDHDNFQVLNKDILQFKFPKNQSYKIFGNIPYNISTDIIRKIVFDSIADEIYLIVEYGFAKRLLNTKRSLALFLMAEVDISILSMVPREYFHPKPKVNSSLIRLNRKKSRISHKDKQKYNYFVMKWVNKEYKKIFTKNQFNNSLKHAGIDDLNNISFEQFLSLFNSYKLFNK

On to `Nc1nc(N)nc(-c2ccc(O)cc2)n1`, for which the pKd in assay [1] is 1.92.
In the case of `Nc1nc(NC2CCCCC2)nc(NC2Cc3ccccc3C2)n1`, the pKi in assay [2] and in assay [3] was less than 4.00 in each case.
Turning to `Nc1ccc(-c2nc(N)nc(NC3Cc4ccccc4C3)n2)cc1`, the pKi in assay [2] is 4.46; in assay [3], less than 4.30.
For `Nc1cccc(-c2nc(N)nc(NC3Cc4ccccc4C3)n2)c1`, in that order: 5.40 and 5.00.
The like results for `Nc1ccc(-c2cc(NC3Cc4ccccc4C3)nc(N)n2)cc1` were, in that order, 4.12 and less than 4.00.
The like results for `CN(c1nc(N)nc(N2CCCCC2)n1)C1CCCCC1` were, in that order, less than 4.00 and less than 4.00.
Regarding `Nc1nc(NC2Cc3ccccc3C2)nc(N2CCC(C(=O)NCCc3c[nH]c4ccccc34)CC2)n1`, the pKi in assay [2] is 5.70; in assay [3], 4.70.
The like results for `Nc1nc(NC2Cc3ccccc3C2)nc(N2CCC(C(=O)O)CC2)n1` were, in that order, less than 4.00 and less than 4.00.
For `Nc1nc(NC2CCc3ccccc32)nc(N2CCCCC2)n1` (configuration not stated), in that order: 4.12 and less than 4.00.
With `Nc1nc(NC2CCCCC2)nc(N2CCCCC2)n1`, the figures for the pKi in assay [2] and in assay [3] were 4.12 and less than 4.00, respectively.
With `Nc1nc(NC2CCCCC2)nc(-c2ccc(O)cc2)n1`, the pKd in assay [1] is 3.51.
For `Nc1nc(Nc2ccccc2)nc(N2CCCCC2)n1`, the pKi in assay [2] and in assay [3] was less than 4.00 throughout.
Consider `Nc1nc(NC2Cc3ccccc3C2)nc(C2CCCCC2)n1`, for which the pKi in assay [2] is 4.60; in assay [3] it was less than 4.00.
With `Nc1nc(NC2Cc3ccc(F)cc3C2)nc(N2CCCCC2)n1` (configuration not stated), the values for the pKi in assay [2] and in assay [3] were 5.52 and 4.43, respectively.
The like results for `Nc1nc(NCCCc2c(O)cc(Cl)cc2Cl)nc(NC2Cc3ccccc3C2)n1` were, in that order, 5.00 and less than 4.00.
In the case of `Oc1nc(NC2Cc3ccccc3C2)nc(N2CCCCC2)n1`, the pKi in assay [2] and in assay [3] was less than 4.00 throughout.
`Nc1nc(N)nc(N2CCCCC2)n1`: the pKd in assay [1] was 2.30.
For `Nc1nc(N2CCCCC2)nc(N2CCCCC2)n1`, the pKi in assay [2] and in assay [3] was less than 4.00 in each case.
In the case of `Nc1ncnc2c1ncn2[C@@H]1O[C@H](CSCC[C@H](N)C(=O)O)[C@@H](O)[C@H]1O` [S-ADENOSYLHOMOCYSTEINE], the pKi in assay [2] is 4.40.
As to `Nc1nc(NC2Cc3ccccc3C2)nc(N2CCCCC2)n1`, the pKi was 5.10 in assay [2] and 4.12 in assay [3].
For `c1ccc2c(c1)CC(Nc1ncnc(N3CCCCC3)n1)C2`, in that order: less than 4.12 and less than 4.00.
`CSc1nc(N)nc(N)n1`: the pKd in assay [4] was 3.00.
As to `CSc1nc(N)nc(NC2Cc3ccccc3C2)n1`, the negative logarithm of the Ki (pKi) in assay [2] was 5.00; in assay [3], less than 4.00.
Take `C[C@@H](Nc1nc(N)nc(N2CCCCC2)n1)c1ccccc1`: the pKi in assay [2] and in assay [3] was less than 4.00 throughout.
Take `Nc1nc(NC2Cc3ccccc3C2)nc(N2CCC(CO)CC2)n1`: the pKi was 5.05 in assay [2] and 4.12 in assay [3].
`c1cnc2[nH]ccc2c1` gave a pKd in assay [4] of 2.89.
As to `COc1ccc2c(c1)CC(Nc1nc(N)nc(N3CCCCC3)n1)C2` (configuration not stated), the figures for the pKi in assay [2] and in assay [3] were 5.22 and 4.12, respectively.
Consider `Nc1nc(NC2Cc3ccccc3C2)cc(-c2ccc(NCCCc3ccccc3O)cc2)n1`, for which the pKi in assay [2] is 5.12; in assay [3], 4.90.
Regarding `Nc1nc(NC2Cc3ccccc3C2)nc(N2CCCC(CO)C2)n1` (configuration not stated), the pKi is 4.90 in assay [2] and less than 4.00 in assay [3].

(Values after ChEMBL document CHEMBL1132643, “Novel inhibitors of Erm methyltransferases from NMR and parallel synthesis” (J Med Chem, 1999).)
